Like-named read-outs stand apart in the source and are kept apart here.
Key:
murine Abcg2 [1] = target: T1, murine Abcg2 (Mus musculus, UniProt Q7TMS5); type: in vivo, mice; settings: 30 min after i.v. melatonin 10 mg/kg
T1 sequence (Q7TMS5 1-657): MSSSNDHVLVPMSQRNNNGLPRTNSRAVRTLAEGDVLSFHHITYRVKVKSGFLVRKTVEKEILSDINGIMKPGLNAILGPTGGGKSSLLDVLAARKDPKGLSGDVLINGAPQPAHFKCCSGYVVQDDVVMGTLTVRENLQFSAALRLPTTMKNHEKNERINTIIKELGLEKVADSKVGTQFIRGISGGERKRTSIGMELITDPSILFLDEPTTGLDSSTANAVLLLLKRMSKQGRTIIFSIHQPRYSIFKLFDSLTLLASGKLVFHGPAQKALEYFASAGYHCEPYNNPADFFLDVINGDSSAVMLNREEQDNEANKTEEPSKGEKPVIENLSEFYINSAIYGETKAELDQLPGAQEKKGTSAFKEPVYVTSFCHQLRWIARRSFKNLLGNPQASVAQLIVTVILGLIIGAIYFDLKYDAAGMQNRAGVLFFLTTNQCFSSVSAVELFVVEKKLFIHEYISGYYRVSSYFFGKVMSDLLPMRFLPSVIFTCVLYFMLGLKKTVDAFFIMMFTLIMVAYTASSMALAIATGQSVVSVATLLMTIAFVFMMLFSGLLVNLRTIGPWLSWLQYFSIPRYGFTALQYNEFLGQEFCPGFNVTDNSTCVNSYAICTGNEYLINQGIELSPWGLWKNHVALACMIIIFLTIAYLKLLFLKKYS

murine Abcg2 [2] = type: in vivo; settings: male, FVB/N, mouse, plasma, oral, 10 mg/kg body weight, Abcg2−/− male mice, 1 h after oral melatonin 10 mg/kg
Method in brief: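 Male Abcg2−/− and wild-type mice (FVB/N background, n = 8) are dosed orally in the morning with 10 mg/kg melatonin in 10% ethanol/40% PEG/50% saline. Plasma and tissues are taken at 1 h. Samples are precipitated with acetonitrile, then a melatonin-d4 internal standard is added. Analysis is LC-MS/MS on C18 with a water/methanol gradient (1 mM ammonium formate, 0.01% formic acid). Hydroxylated metabolites are reported as arbitrary units. Groups are compared by t-test or Mann–Whitney.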

murine Abcg2 [3] = target: T1, murine Abcg2; experiment: Transepithelial transport assay in MDCK‐II cells transduced with murine Abcg2; type: in vitro ADME; settings: mAbcg2 MDCK‐II, +Ko143 (1 µM); Mel 10 µM, 6‐SO‐Mel 8 µM, 6‐OH‐Mel 10 µM
Method in brief: (§1)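 MDCK-II monolayers, parental or transduced with an ABCG2 variant, in Hanks' balanced salt solution with 25 mM HEPES. Both sides are refreshed with or without Ko143 (1 µM). Test compound (8–10 µM) is added to one side, and the opposite side is sampled at 1, 2, 3 and 4 h. Analysis is by HPLC-UV at 310 nm. Ratio is apically directed % over basolaterally directed % at 4 h; n ≥ 3, mean ± SD.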

[4] = Transepithelial transport assay in parental MDCK‐II cells; type: in vitro ADME, canine; settings: dog, with Ko143 1 µM
Method in brief: as §1

ovine ABCG2 = experiment: Transepithelial transport assay in MDCK‐II cells transduced with ovine ABCG2; type: in vitro ADME; settings: oABCG2 MDCK‐II, +Ko143 (1 µM); Mel 10 µM, 6‐SO‐Mel 8 µM, 6‐OH‐Mel 10 µM
Method in brief: as §1

murine Abcg2 [5] = type: in vivo, mice; settings: female, FVB/N, mouse, intravenous, 10 mg/kg body weight, Abcg2−/− lactating female mice, 30 min after i.v. melatonin 10 mg/kg
human ABCG2 = experiment: Transepithelial transport assay in MDCK‐II cells transduced with human ABCG2; type: in vitro ADME; settings: with Ko143 1 µM
Method in brief: as §1

[6] = wild‐type lactating female mice

Row | Milk levels (relative abundance) (murine Abcg2 [1]; Abcg2−/− lactating female mice) [arbitrary units] | Milk to plasma ratio (relative abundance) (murine Abcg2 [1]; Abcg2−/− lactating female mice) [arbitrary units] | Fold higher milk concentration/levels in wild‐type compared with Abcg2−/− (murine Abcg2 [1]; lactating female mice) | Fold higher milk to plasma ratio in wild‐type compared with Abcg2−/− (murine Abcg2 [1]; lactating female mice) | Milk levels (relative abundance) (murine Abcg2 [1]; [6]) [arbitrary units] | Milk to plasma ratio (relative abundance) (murine Abcg2 [1]; [6]) [arbitrary units] | concentration at 1 h (murine Abcg2 [2]) [ng/mL] | Relative efflux transport ratio (basal to apical % / apical to basal %) at 4 h (murine Abcg2 [3]) | efflux ratio at 4 h [4] | Relative efflux transport ratio (basal to apical % / apical to basal %) at 4 h (ovine ABCG2) | concentration at 30 min (murine Abcg2 [5]; milk, Milk concentration) [ng/mL] | Kp at 30 min (murine Abcg2 [5]; milk, Milk to plasma ratio) | concentration at 30 min (murine Abcg2 [5]; plasma, Plasma concentration) [ng/mL] | efflux ratio at 4 h (human ABCG2) | Structure (SMILES)
1 | 1.42 ± 0.66 | 1.75 ± 0.29 | around twofold | around twofold | 2.90 ± 1.24 | 3.68 ± 1.34 | – | – | – | – | – | – | – | – | COc1ccc2[nH]c(O)c(CCNC(C)=O)c2c1 [2‐OH‐Mel, 2‐hydroxymelatonin]
2 | – | – | almost twofold | – | – | – | 9.39 ± 4.59 | 1.00 ± 0.06 | 1.05 ± 0.06 | 0.99 ± 0.11 | 6340 ± 3870 | 0.02 ± 0.01 | 288000 ± 89300 | 1.02 ± 0.07 | COc1ccc2[nH]cc(CCNC(C)=O)c2c1 [melatonin]

Reference: publication PMC10078363 (Journal of Pineal Research, 2022)
